S1P1 ag-PAM: S1P1 (human) agonism or agonism potentiation; S1P1 CRE-bla cells, forskolin, beta-lactamase FRET, potentiator mode; S1P1 agonist co-added at EC20, 2 nM; 100% = saturating reference agonist, 0% = basal; P21453; actives 0.57% (n = 56,000); activation, % at 9.5 µM;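 active = activation above a cutoff set at the mean activation of all tested compounds plus 3 SD, cut at about 54% in these data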;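 also: forskolin at 4 µM as EC80 and the EC20 agonist is SEW2871; 100% = SEW2871 at its EC100 plus forskolin at EC80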
Target sequence (P21453 whole entry, looked up): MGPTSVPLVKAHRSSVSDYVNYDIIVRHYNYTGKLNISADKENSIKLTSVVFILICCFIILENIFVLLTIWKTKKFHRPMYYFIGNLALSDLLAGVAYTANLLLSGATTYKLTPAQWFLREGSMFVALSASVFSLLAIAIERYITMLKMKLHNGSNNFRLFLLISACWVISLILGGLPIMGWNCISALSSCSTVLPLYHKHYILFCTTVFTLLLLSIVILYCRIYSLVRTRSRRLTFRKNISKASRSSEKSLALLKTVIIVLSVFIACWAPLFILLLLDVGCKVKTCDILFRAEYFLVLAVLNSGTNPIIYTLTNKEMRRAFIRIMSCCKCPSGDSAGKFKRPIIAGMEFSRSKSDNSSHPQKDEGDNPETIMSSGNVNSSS
5HT1a ag: activates the human 5-HT1a serotonin receptor. CHO 5-HT1a Ga15 NFAT-bla reporter, FRET ratio; 0% basal, 100% maximal reference agonist. activation, % at 10 µM. actives 0.56% (n = 65,000);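 active = activation above the screen-wide mean activation plus 3 SD, cut at about 19% in these data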;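 also: 0% = DMSO wells and 100% = 5-CT at EC100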
5HT1a antag: 5-HT1a (human) receptor antagonism | P08908 | CHO 5-HT1a Ga15 NFAT-bla reporter, antagonist mode | inhibition, % at 10 µM | actives 0.68% (n = 62,000);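 active = inhibition above the mean of all tested compounds plus 3 SD, cut at about 43% in these data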;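 also: receptor stimulated by 5-CT agonist at 100 nM near EC80; beta-lactamase reporter measured by ratiometric fluorescence of a cleavable substrate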
S1P3 agonist: activates the human S1P3 receptor | activation, % at 4.5 µM | S1P3 NFAT-BLA reporter cells, agonism, FRET ratio; relative to 1 µM S1P, basal subtracted | Q99500 | actives 0.1% (n = 60,000);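 active = activation above the screen-wide mean plus 3 SD, cut at about 4.5% in these data, passing the limit was not always enough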
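Benchmarks: high control 1 µM S1P / System: stable CHO line with human S1P3, Gα16, NFAT-BLA reporter / Dosing: single compound concentration, 4.5 µM final / Timing: 4 h compound at 37 °C, 2 h substrate at RT / Measured by: FRET β-lactamase substrate fluorescence, excitation 405 nm, 460/535 nm emission ratio, background-subtracted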
HTR1E antagonist: antagonists of human 5-HT1E serotonin receptor. P28566. actives 0.99% (n = 65,000). AID 571. CHO 5-HT1E Ga15 NFAT-bla reporter, FRET, antagonist. inhibition, % at 6 µM;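 active = inhibition above a set limit, the mean inhibition across every tested compound plus 3 SD, cut at about 29% in these data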;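 also: signal is the 460 over 535 nm emission ratio of beta-lactamase substrate; 0% = agonist plus DMSO wells and 100% = wells without agonist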
5HT1E ag: activates the human 5-HT1E serotonin receptor; actives 0.69% (n = 65,000); AID 574; activation, % at 6 µM; CHO 5-HT1E Ga15 NFAT-bla reporter, FRET; 0% DMSO wells, 100% control agonist wells; P28566;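 active = activation above a set limit, the screen-wide mean activation plus 3 SD, cut at about 8.5% in these data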;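 also: 100% = positive control agonist at 1 µM giving full maximal response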
Starred values were filed as active, the others as inactive; · = no result given. In the library only some 3% were active in any assay of this set; here they are far more common.

SMILES | S1P1 ag-PAM | 5HT1a ag | 5HT1a antag | S1P3 agonist | HTR1E antagonist | 5HT1E ag
CCC(Oc1ccccc1)C(=O)N1CCN(c2ccccn2)CC1 (configuration not stated) | · | -2 | 5 | 0 | 4 | -2
O=S(=O)(c1ccc(S(=O)(=O)N(Cc2ccco2)Cc2ccccc2Cl)cc1)N1CCCC1 | 6 | 0 | 9 | 1 | 3 | 0
COC(=O)c1ccc2c(=O)n(CCN3CCOCC3)c(=S)[nH]c2c1 | · | 2 | -5 | 0 | -2 | 1
COC(=O)c1ccc(NC(=O)CCN2CCN(c3ccccc3)CC2)cc1 | 16 | 2 | 44* | -2 | 4 | 0
CCCCNC(=O)CSc1nc2ccccc2c(=O)n1C1CCCC1 | 5 | 1 | 32 | 0 | 6 | 0
CC/C(=C\C(=O)c1cccnc1)Nc1ccc(C)c(C)c1 | 5 | -3 | 2 | 1 | -3 | 0
COc1ccc(-c2nc(-c3ccccc3OC)no2)cc1OC | 83* | -1 | 13 | 0 | 8 | 0
Cc1ccccc1OCCCN1CCCC1 | -12 | -3 | -9 | 0 | 0 | 1
Cc1ccc2c(c1)NC(=O)C(CC(=O)NCCCN1CCN(c3cc(C)ccc3C)CC1)O2 (configuration not stated) | 10 | -2 | 47* | -1 | -7 | 1
Cc1nnc2ccc(Oc3ccc(-c4ccccc4)cc3)nn12 | 68* | 0 | 1 | -1 | 8 | 0
O=C(NC1CCCC1)C(c1ccsc1)N(Cc1ccco1)C(=O)Cc1cccs1 (configuration not stated) | 3 | -1 | 58* | 0 | 6 | 0
N#Cc1nc(-c2ccc(OCc3ccccc3)cc2)oc1NCc1ccco1 | -16 | 1 | -23 | 0 | -14 | 0
CC(=O)Nc1cccc(NC(=O)CSc2nnc(Cc3cccn3C)n2-c2ccc(C)cc2)c1 | -38 | -2 | -6 | 0 | -11 | 1
O=S1(=O)C=C(Sc2nnc(-c3ccccc3)o2)c2ccccc21 | 107* | -5 | 104* | 0 | 106* | -2
CCOC(=O)C1=C(N)OC2=C(C(=O)CCC2)C1c1ccccc1OCC (configuration not stated) | 14 | -2 | 12 | 19* | 9 | 0
CCN(CC)CCN1C(=O)C(=O)/C(=C(/O)c2ccc(C)cc2)C1c1cccnc1 (configuration not stated) | -7 | 1 | · | -1 | -8 | 0
O=C(Oc1ccc2ccccc2c1)c1ccco1 | -21 | -2 | -11 | 0 | -8 | 1
COc1cccc(C2C=C(c3ccc(OC)cc3OC)Nc3nnnn32)c1 (configuration not stated) | 13 | 2 | 8 | -1 | 20 | 0
O=C(CN1CCC(NC(=O)c2ccccc2)CC1)NCc1ccccc1F | -6 | -2 | 3 | -1 | -5 | 0
CCN(CC(=O)Nc1c(C(=O)OC)[nH]c2ccc(C)cc12)c1ccc2c(c1)OCO2 | 8 | 0 | 24 | -1 | 7 | -1
CNC(=O)c1ccc(-c2sc3nc(N4CCOCC4)c4c(c3c2N)CCCC4)o1 | · | 4 | 6 | 0 | 32* | 2
Cc1ccc(-c2nn(C)c(=O)c3ccccc23)cc1S(=O)(=O)N1CCCC1 | -50 | 0 | 10 | 0 | 36* | 2
COc1cc(NC(=O)c2cccc3c2C(=O)N(Cc2cccnc2)C3)cc(OC)c1OC | -25 | 3 | 18 | 2 | 30* | 1
CCC(=O)Oc1ccc2c(C)cc(=O)oc2c1C | -1 | 65* | 6 | -2 | 6 | 0
COc1ccc(-c2noc(-c3ccccc3C(=O)Nc3cccc(OC)c3)n2)cc1 | 14 | 0 | 37 | -1 | -7 | -1
SMILES | S1P1 ag-PAM | 5HT1a ag | 5HT1a antag | S1P3 agonist | HTR1E antagonist | 5HT1E ag
CCNc1oc(COc2cccc(C)c2)nc1C#N | · | -4 | 16 | · | -3 | 0
CC1=C(C(=O)OC2CCCCCC2)C(c2ccc(C)o2)C2=C(CCCC2=O)N1 (configuration not stated) | -6 | -2 | 27 | -2 | 10 | -1
COCCCNC(=O)CCn1c(=O)c2ccccc2n(CC(=O)Nc2c(C)cccc2C)c1=O | -5 | -4 | 4 | 0 | -12 | 0
Clc1ccccc1CSc1nnc(-c2ccccn2)n1Cc1ccco1 | · | -2 | 32 | · | 3 | -2
Cc1cccc2cc(CN(Cc3nnnn3C3CCCC3)C3CCCCC3)c(=O)[nH]c12 | -14 | 0 | -2 | 0 | 33* | 1
CC(C)c1ccc(-c2nnn(Cc3nc4ccccc4s3)n2)cc1 | 11 | 3 | 23 | 0 | -3 | -1
CCOc1ccc(NC(=O)CN(C)CC(=O)Nc2ccccc2C#N)cc1OCC | -7 | 289* | -10 | 0 | 7 | 0
CCOC(=O)Cn1nnnc1C(CC)N(Cc1cccs1)Cc1cc2ccc(OC)cc2[nH]c1=O (configuration not stated) | -10 | 1 | 2 | -2 | 0 | 0
Clc1ccc(CSc2nnc(-c3ccncc3)o2)cc1 | 97* | 1 | 5 | 3 | 5 | 0
COc1ccccc1N1CCN(C(=O)N2CCOCC2)CC1 | -13 | -3 | -10 | 0 | -2 | -1
COc1ccccc1-c1nnc2sc(C3CCCCC3)nn12 | -20 | 0 | · | -2 | 1 | 1
Cc1ccc(-c2nc3ccccc3[nH]2)cc1NC(=O)c1ccco1 | -19 | 0 | -1 | -2 | 11 | -1
COc1ccc(S(=O)(=O)n2nc(OC(=O)c3ccccc3Br)cc2N)cc1 | 40 | -3 | 18 | 0 | -2 | -1
CCOC(=O)N1CCN(C(=O)c2ccc(Cn3c(=S)[nH]c4cc5c(cc4c3=O)OCO5)cc2)CC1 | · | 6 | -4 | · | 29* | -1
COc1cccc2cc(C(=O)NCC3CCCO3)c(=O)oc12 (configuration not stated) | · | 1 | -2 | · | -1 | 0
CCn1c(CNC(=O)c2ccco2)nnc1SCC(=O)Nc1cc(C(F)(F)F)ccc1Cl | -6 | 54* | 5 | 0 | 3 | 0
O=C1CCCC2=C1C(O)(C(F)(F)F)C(=O)N2Cc1ccccc1 (configuration not stated) | -13 | 0 | -2 | 0 | -9 | -1
c1ccc(Cn2nnc3c(N4CCc5ccccc5C4)ncnc32)cc1 | -5 | 96* | -7 | 0 | 4 | 0

Source: PubChem BioAssay
